Results from ChEMBL document CHEMBL4342528, “Discovery of a First-in-Class Protein Arginine Methyltransferase 6 (PRMT6) Covalent Inhibitor” (J Med Chem, 2020).
Activity calls are given as the source filed them. The rule behind the calls is not given here.

Key:
[1] = target: T1, Protein arginine N-methyltransferase 6 (Homo sapiens, UniProt Q96LA8); experiment: Inhibition of human PRMT6 using [3H]SAM as donor and [3H]methylated biotin-labeled peptide as substrate by scintillation proximity assay; settings: read-out: IC50
Summary of the method: (§1)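 Compound titrated into the reaction; 1 h enzyme–compound preincubation stated for PRMT6. Methylated peptide captured on streptavidin/scintillant-coated plates and counted (cpm). IC50 from concentration–response, triplicate, mean ± SD.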
Target sequence in this assay (Q96LA8 whole entry): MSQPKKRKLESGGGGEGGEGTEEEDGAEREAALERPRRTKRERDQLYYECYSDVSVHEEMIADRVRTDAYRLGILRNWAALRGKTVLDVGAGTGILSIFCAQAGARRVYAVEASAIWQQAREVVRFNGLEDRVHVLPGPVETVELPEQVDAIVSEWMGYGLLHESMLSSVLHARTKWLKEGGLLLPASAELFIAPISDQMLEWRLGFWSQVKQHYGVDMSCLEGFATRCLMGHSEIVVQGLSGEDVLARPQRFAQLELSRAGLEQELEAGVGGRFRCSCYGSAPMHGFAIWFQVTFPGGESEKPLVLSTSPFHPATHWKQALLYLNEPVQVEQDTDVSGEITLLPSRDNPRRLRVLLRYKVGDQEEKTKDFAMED

[2] = target: T1, Protein arginine N-methyltransferase 6; experiment: Inhibition of PRMT6 (unknown origin) assessed as reduction in incorporation of [3H]-labeled methyl group into biotinylated substrate using [3H-SAM] at 10 uM incubated for 1 hr by scintillation proximity assay
Summary of the method: (§2)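 Panel of 33 methyltransferases (22 PKMTs, 3 DNMTs, 8 PRMTs), each tested at 10 and 50 μM compound. Activity was read as ³H-methyl transfer from ³H-SAM in a radiometric assay done as previously described.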
Target sequence in this assay (Q96LA8 whole entry, looked up): as the sequence (Q96LA8 whole entry) above

[3] = target: T1, Protein arginine N-methyltransferase 6; experiment: Time dependent inhibition of human PRMT6 pre-incubated for 1 to 30 mins using [3H]SAM as donor and [3H]methylated biotin-labeled peptide as substrate by scintillation proximity assay
Target sequence in this assay (Q96LA8 whole entry, looked up): as the sequence (Q96LA8 whole entry) above

[4] = target: T1, Protein arginine N-methyltransferase 6; experiment: […] inhibition of human PRMT6 pre-incubated for 1 to 30 mins using [3H]SAM as donor and [3H]methylated biotin-labeled peptide as substrate by scintillation proximity assay
Target sequence in this assay (Q96LA8 whole entry, looked up): as the sequence (Q96LA8 whole entry) above

[5] = target: T1, Protein arginine N-methyltransferase 6; experiment: Covalent binding affinity to human PRMT6 assessed as covalent adduct. formation at 300 uM pre-incubated for 1 hr by mass spectrometry
Summary of the method: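 PRMT protein at 15 μM was incubated 1 h at room temperature with a 20-fold molar excess of inhibitor (300 μM). The reaction was quenched with 0.1% aqueous TFA, separated by HPLC (5–95% acetonitrile in water) and analysed by ESI time-of-flight LC/MS for protein–ligand adduct mass.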
Target sequence in this assay (Q96LA8 whole entry, looked up): as the sequence (Q96LA8 whole entry) above

[6] = target: T2, Protein arginine N-methyltransferase 1 (Homo sapiens, UniProt Q99873); experiment: Inhibition of human PRMT1 using [3H]SAM as donor and [3H]methylated biotin-labeled peptide as substrate by scintillation proximity assay
Target sequence in this assay (Q99873 whole entry): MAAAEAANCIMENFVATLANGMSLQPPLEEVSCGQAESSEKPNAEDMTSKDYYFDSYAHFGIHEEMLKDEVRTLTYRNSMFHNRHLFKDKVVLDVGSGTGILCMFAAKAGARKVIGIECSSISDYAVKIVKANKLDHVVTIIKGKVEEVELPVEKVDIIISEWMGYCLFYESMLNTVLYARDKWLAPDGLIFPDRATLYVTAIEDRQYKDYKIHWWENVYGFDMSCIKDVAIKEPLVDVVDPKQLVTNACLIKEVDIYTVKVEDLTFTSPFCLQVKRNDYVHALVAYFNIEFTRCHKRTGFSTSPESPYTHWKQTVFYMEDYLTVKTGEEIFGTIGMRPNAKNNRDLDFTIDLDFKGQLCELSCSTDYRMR

[7] = target: T3, Protein arginine N-methyltransferase 3 (Homo sapiens, UniProt O60678); experiment: Inhibition of human PRMT3 using [3H]SAM as donor and [3H]methylated biotin-labeled peptide as substrate by scintillation proximity assay; summary of the method: as §1
Target sequence in this assay (O60678 whole entry): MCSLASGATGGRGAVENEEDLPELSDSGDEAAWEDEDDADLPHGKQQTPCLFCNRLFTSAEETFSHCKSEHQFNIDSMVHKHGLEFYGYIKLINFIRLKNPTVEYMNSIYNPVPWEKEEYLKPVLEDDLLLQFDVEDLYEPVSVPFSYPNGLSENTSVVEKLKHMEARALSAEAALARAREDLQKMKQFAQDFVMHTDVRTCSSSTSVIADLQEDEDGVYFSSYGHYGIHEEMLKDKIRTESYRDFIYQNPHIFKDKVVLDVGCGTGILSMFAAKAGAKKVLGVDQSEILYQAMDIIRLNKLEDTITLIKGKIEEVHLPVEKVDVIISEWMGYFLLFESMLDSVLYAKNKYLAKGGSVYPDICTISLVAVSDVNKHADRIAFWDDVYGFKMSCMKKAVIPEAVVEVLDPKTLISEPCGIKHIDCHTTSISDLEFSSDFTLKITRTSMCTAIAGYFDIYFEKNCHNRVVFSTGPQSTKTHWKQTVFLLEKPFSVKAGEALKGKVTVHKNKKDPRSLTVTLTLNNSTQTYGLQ

[8] = target: T4, Histone-arginine methyltransferase CARM1 (Homo sapiens, UniProt Q86X55); experiment: Inhibition of human PRMT4 using [3H]SAM as donor and [3H]methylated biotin-labeled peptide as substrate by scintillation proximity assay; summary of the method: as §1
T4 sequence (Q86X55 whole entry): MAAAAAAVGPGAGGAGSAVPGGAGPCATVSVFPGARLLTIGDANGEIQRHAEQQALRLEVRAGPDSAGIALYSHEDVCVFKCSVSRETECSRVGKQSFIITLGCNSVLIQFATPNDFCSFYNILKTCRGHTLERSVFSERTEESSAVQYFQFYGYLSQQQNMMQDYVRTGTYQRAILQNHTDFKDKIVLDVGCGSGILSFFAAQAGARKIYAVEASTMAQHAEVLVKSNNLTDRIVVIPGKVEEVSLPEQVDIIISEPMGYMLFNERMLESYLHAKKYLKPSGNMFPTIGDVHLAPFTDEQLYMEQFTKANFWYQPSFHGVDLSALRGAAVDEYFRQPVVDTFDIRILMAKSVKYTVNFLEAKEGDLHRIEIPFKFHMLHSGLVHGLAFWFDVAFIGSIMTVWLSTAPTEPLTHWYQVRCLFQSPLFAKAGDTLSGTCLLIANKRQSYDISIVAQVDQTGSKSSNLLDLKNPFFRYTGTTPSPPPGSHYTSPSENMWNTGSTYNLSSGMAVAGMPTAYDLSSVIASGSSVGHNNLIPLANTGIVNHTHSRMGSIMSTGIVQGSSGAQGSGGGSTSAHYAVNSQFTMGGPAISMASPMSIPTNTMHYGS

[9] = target: T5, Protein arginine N-methyltransferase 8 (Homo sapiens, UniProt Q9NR22); experiment: Inhibition of human PRMT8 using [3H]SAM as donor and [3H]methylated biotin-labeled peptide as substrate by scintillation proximity assay
Summary of the method: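 Radiometric SPA: ³H-methyl transfer from ³H-SAM to biotin-labeled peptide, captured on streptavidin/scintillant-coated plate, counts per minute read; substrate and cofactor each at their Km for the enzyme; compound titrated; IC50 from triplicate determinations, mean ± SD.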
Target sequence in this assay (Q9NR22 whole entry): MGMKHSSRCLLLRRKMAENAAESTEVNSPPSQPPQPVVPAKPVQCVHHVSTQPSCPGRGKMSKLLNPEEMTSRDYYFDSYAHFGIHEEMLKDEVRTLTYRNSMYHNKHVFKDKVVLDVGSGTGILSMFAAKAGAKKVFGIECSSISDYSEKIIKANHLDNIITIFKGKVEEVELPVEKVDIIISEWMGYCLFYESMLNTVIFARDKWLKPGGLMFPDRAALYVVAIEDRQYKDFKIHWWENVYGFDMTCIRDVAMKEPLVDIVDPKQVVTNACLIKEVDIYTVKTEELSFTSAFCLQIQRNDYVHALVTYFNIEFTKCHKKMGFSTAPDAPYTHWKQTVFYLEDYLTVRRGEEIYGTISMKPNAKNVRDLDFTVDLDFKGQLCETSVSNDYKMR

[10] = target: T1, Protein arginine N-methyltransferase 6; experiment: Inhibition of Flag-tagged PRMT6 (unknown origin) expressed in HEK293 cells at 0.1 to 10 uM incubated for 20 hrs assessed as reduction in H3R2me2a levels; format: cell-based
Target sequence in this assay (Q96LA8 whole entry, looked up): as the sequence (Q96LA8 whole entry) above

[11] = target: T2, Protein arginine N-methyltransferase 1; experiment: Inhibition of PRMT1 in human MCF7 cells assessed as reduction in H4R3me2a levels incubated for 2 days by fluorescence based assay; format: cell-based
Summary of the method: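 MCF7 cells with endogenous PRMT1 were treated with compound for 2 days, with MS023 (1 μM) as positive control. The H4R3me2a fluorescence signal was normalized to H4 and fitted nonlinearly to give IC50.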

[12] = target: T3, Protein arginine N-methyltransferase 3; experiment: Inhibition of PRMT3 (unknown origin) expressed in HEK293T cells were co-transfected with GFP-tagged histone H4 peptide assessed as reduction in H4R3 arginine asymmetric dimethylation at 0.2 to 20 uM incubated for 20 hrs; format: cell-based
Target sequence in this assay (O60678 2-531 limits assumed): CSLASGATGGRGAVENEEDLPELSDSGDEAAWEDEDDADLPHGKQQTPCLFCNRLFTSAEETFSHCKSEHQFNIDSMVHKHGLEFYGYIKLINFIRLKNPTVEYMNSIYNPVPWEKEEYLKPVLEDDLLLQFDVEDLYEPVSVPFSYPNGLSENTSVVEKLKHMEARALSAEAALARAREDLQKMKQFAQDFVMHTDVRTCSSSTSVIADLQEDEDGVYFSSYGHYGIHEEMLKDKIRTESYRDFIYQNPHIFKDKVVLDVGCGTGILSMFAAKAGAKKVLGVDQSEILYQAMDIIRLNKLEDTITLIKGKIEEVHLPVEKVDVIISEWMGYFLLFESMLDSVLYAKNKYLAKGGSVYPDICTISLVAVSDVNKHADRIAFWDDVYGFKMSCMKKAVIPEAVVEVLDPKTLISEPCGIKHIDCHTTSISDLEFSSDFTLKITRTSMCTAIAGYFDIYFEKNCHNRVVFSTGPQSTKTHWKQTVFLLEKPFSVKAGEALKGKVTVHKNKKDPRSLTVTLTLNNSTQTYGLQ

[13] = target: T6, Histone-arginine methyltransferase CARM1 (Homo sapiens) (UniProt Q86X55); experiment: Inhibition of PRMT4 in human MCF7 cells assessed as reduction in BAF155 asymmetric dimethylation at 0.2 to 20 uM incubated for 2 days; format: cell-based
T6 sequence (whole entry): T4 sequence (Q86X55 whole entry)

[14] = test system: MCF7; experiment: Toxicity in human MCF7 cells assessed as reduction in cell viability up to 20 uM incubated for 3 days by CCK8 assay; format: cell-based; settings: mcf7, 72 h
Summary of the method: (§3)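 Cells seeded 1×10^4 per well in triplicate, treated after 24 h with serial dilutions from 20 μM for 3 days; CCK-8 (WST-8) added, 4 h at 37 °C, absorbance at 450 nm; mean ± SD of three replicate experiments.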

[15] = test system: PNT2; experiment: Toxicity in human PNT2 cells assessed as reduction in cell viability up to 20 uM incubated for 3 days by CCK8 assay; format: cell-based; settings: pnt2, 72 h; summary of the method: as §3
[16] = test system: HEK-293T; experiment: Toxicity in HEK293T cells assessed as reduction in cell viability up to 20 uM incubated for 3 days by CCK8 assay; format: cell-based; settings: human, 72 h; summary of the method: as §3
[17] = target: T3, Protein arginine N-methyltransferase 3; experiment: Inhibition of PRMT3 (unknown origin) assessed as reduction in incorporation of [3H]-labeled methyl group into biotinylated substrate using [3H-SAM] at 10 uM incubated for 1 hr by scintillation proximity assay; summary of the method: as §2
Target sequence in this assay (O60678 2-531 limits assumed): as above

[18] = target: T6, Histone-arginine methyltransferase CARM1 (Homo sapiens); experiment: Inhibition of PRMT4 (unknown origin) assessed as reduction in incorporation of [3H]-labeled methyl group into biotinylated substrate using [3H-SAM] at 10 uM incubated for 1 hr by scintillation proximity assay; summary of the method: as §2
[19] = target: T5, Protein arginine N-methyltransferase 8; experiment: Inhibition of PRMT8 (unknown origin) assessed as reduction in incorporation of [3H]-labeled methyl group into biotinylated substrate using [3H-SAM] at 10 uM incubated for 1 hr by scintillation proximity assay; summary of the method: as §2
Target sequence in this assay (Q9NR22 2-394 limits assumed): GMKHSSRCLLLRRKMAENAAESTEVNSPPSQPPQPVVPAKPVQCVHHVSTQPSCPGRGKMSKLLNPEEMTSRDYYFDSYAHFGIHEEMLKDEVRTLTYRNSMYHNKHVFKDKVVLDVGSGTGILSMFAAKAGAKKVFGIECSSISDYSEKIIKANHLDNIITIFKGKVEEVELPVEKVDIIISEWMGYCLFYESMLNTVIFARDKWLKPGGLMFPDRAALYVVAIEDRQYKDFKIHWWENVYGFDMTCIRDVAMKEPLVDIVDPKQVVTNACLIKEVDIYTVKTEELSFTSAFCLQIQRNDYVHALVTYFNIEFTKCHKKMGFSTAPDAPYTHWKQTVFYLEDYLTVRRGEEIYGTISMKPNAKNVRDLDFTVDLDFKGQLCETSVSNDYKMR

[20] = target: T3, Protein arginine N-methyltransferase 3; experiment: Inhibition of PRMT3 (unknown origin) assessed as reduction in incorporation of [3H]-labeled methyl group into biotinylated substrate using [3H-SAM] at 50 uM incubated for 1 hr by scintillation proximity assay relative to control; summary of the method: as §2
Target sequence in this assay (O60678 2-531 limits assumed): as the sequence (O60678 2-531 limits assumed) above

[21] = target: T6, Histone-arginine methyltransferase CARM1 (Homo sapiens); experiment: Inhibition of PRMT4 (unknown origin) assessed as reduction in incorporation of [3H]-labeled methyl group into biotinylated substrate using [3H-SAM] at 50 uM incubated for 1 hr by scintillation proximity assay relative to control; summary of the method: as §2
[22] = target: T1, Protein arginine N-methyltransferase 6; experiment: Inhibition of PRMT6 (unknown origin) assessed as reduction in incorporation of [3H]-labeled methyl group into biotinylated substrate using [3H-SAM] at 50 uM incubated for 1 hr by scintillation proximity assay relative to control; summary of the method: as §2
Target sequence in this assay (Q96LA8 whole entry, looked up): as the sequence (Q96LA8 whole entry) above

[23] = target: T5, Protein arginine N-methyltransferase 8; experiment: Inhibition of PRMT8 (unknown origin) assessed as reduction in incorporation of [3H]-labeled methyl group into biotinylated substrate using [3H-SAM] at 50 uM incubated for 1 hr by scintillation proximity assay relative to control; summary of the method: as §2
Target sequence in this assay (Q9NR22 2-394 limits assumed): as the sequence (Q9NR22 2-394 limits assumed) above

[24] = target: T3, Protein arginine N-methyltransferase 3; experiment: Inhibition of PRMT3 (unknown origin) expressed in HEK293T cells were co-transfected with GFP-tagged histone H4 peptide assessed as reduction in H4R3 arginine asymmetric dimethylation at 2.2 to 20 uM incubated for 20 hrs; format: cell-based
Target sequence in this assay (O60678 2-531 limits assumed): as the sequence (O60678 2-531 limits assumed) above

[25] = target: T6, Histone-arginine methyltransferase CARM1 (Homo sapiens); experiment: Inhibition of PRMT4 in human MCF7 cells assessed as reduction in BAF155 asymmetric dimethylation at 2.2 to 20 uM incubated for 2 days; format: cell-based
[26] = target: T6, Histone-arginine methyltransferase CARM1 (Homo sapiens); experiment: Inhibition of PRMT4 in human MCF7 cells assessed as reduction in BAF155 asymmetric dimethylation at 2 uM incubated for 2 days; format: cell-based
[27] = Inhibition of type 1 PRMT (unknown origin); set-up: species or system Homo sapiens
[28] = target: T1, Protein arginine N-methyltransferase 6; experiment: Inhibition of Flag-tagged PRMT6 (unknown origin) expressed in HEK293 cells at 2 uM incubated for 20 hrs assessed as reduction in H3R2me2a levels; format: cell-based

Structure (SMILES)	IC50 [1]	inhibition [2]	Activity [5]	IC50 [7]	IC50 [8]	IC50 [9]	inhibition [10]	Activity [14]	Activity [15]	Activity [16]	inhibition [22]	further results
CCC(=O)Nc1cccc(-c2c[nH]cc2CN(C)CCN)c1	0.028 µM	> 40%	inactive	15 µM	2 µM	0.13 µM	Active	Non-Toxic	Non-Toxic	Non-Toxic	> 80%	TDI [3]: inactive; inhibition [4]: Active; IC50 [6]: 0.17 µM; IC50 [11]: 6.7 µM; inhibition [11]: Dose-dependent effect; inhibition [12]: inactive; inhibition [13]: inactive; inhibition [17]: > 40%; inhibition [18]: > 40%; inhibition [19]: > 40%; inhibition [20]: > 80%; inhibition [21]: > 80%; inhibition [23]: > 80%
C=CC(=O)Nc1cccc(-c2c[nH]cc2CN(C)CCO)c1	9.8 µM	50%	inactive	> 200 µM	51 µM	23 µM	inactive	Non-Toxic	Non-Toxic	Non-Toxic	80%	inhibition [24]: inactive; inhibition [25]: inactive
CNCCN1CCC(c2cc(CN(C)C(=O)c3cccc(Oc4ccccc4)c3)ccn2)CC1	–	–	–	–	–	–	–	–	–	–	–	inhibition [26]: Active
CC(C)Oc1ccc(-c2c[nH]cc2CN(C)CCN)cc1	–	–	–	–	–	–	–	–	–	–	–	IC50 [27]: 0.004 to 0.119 µM; inhibition [28]: Active
